Screens: PubChem BioAssay, several laboratories
Furin inhibitor = human furin inhibitors, primary screen, biochemical, fluorescence intensity; P09958; purified furin, fluorogenic substrate cleavage; inhibition, % at 20 µM or 30 µM; 220,000 compounds, 0.061% hits; AID 463115, 2010; in the data active means inhibition above about 25%
Target sequence (P09958 108-714 limits assumed): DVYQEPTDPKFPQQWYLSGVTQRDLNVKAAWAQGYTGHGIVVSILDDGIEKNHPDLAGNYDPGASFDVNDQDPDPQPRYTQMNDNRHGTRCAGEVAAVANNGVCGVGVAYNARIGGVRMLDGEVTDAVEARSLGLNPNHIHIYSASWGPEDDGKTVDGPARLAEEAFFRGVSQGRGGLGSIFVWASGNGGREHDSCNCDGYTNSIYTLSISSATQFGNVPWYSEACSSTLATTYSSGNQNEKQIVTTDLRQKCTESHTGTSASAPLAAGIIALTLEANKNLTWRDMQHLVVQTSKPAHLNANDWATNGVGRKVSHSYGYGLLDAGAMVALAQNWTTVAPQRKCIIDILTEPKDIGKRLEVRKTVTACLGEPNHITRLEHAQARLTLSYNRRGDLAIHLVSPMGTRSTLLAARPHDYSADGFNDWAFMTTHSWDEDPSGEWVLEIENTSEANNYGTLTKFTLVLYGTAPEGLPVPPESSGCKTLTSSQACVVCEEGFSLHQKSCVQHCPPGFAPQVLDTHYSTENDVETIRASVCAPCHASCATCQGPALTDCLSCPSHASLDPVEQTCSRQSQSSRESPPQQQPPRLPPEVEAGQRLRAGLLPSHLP
Insulin prom up = insulin promoter activators in MIN6 cells, imaging, high-content screening, mouse beta cells. MIN6 insulin promoter-GFP reporter; hits give high values. z-score at 5 µM. 190,000 compounds, 0.3% hits;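 active means z-score above 3 at 5 µM with at least 500 cells counted in the well; inconclusive means wells under 500 cells, flagged as cytotoxic or low count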
HSV augment = enhancers of HSV replication in host cells, fold increase, host cell viability | AID 1956, 2009 | maximum fold increase | HSV replication augmentation in cells | 220,000 compounds, 0.005% hits; in the data active means maximum fold increase above about 1.5; inconclusive means no clear call, values can overlap the other calls; tested in PC3 cells
INS promoter inh = inhibitors of insulin promoter-driven GFP, primary screen, imaging, TRM-6 cells, eGFP reporter, cell count. reporter expression induced with tamoxifen. inhibition, % at 2 µM. 130,000 compounds, 0.9% hits;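 active means inhibition above the mean plus 3 SD, with well images judged a real hit on visual review, cut at about 60% in these data, passing the limit was not always enough; inconclusive means inhibition over the cutoff but images rejected on review; inactive means inhibition not above the cutoff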
Autophagy HCS = autophagy modulators in MEF cells, primary screen, imaging, high-content, MEF GFP-LC3; MEF GFP-LC3 puncta imaging; test concentration mostly 10 µM; calls only at 10 µM (by protocol); 190,000 compounds, 0.98% hits;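 active means percentage of spot-positive cells more than 3 SD above its plate mean, without a fluorescence outlier flag or 80% toxicity; inconclusive means no clear call, values can overlap the other calls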
Dynein cargo inh = inhibitors of GR-EGFP nuclear translocation, primary screen, dynein cargo transport inhibitor project, imaging, high-content, 3617.4 mouse cells | test concentration mostly 20 µM; stimulated with dexamethasone, 1 µM; hits give low values | z-score, hits read low | 220,000 compounds, 0.47% hits | AID 1381, 2008;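 active means plate z-score of nuclear minus cytoplasmic receptor signal below a set negative limit, without overly bright fluorescence or cell loss, cut at about -3.5 in these data, passing the limit was not always enough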;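 further: z-score of nuclear minus cytoplasmic ring GR-EGFP intensity difference per well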
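Also added: dexamethasone, 1.0 µM final. Medium: tet-free, stripped-serum medium. Detection: fixed, Hoechst-stained cells imaged at 10x for EGFP. Read-out: nuclear-to-cytoplasmic GR-EGFP distribution per well. Times: induction 48 h, compound 1 h, agonist 30 min.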
Dynein confirm = dynein cargo transport inhibitors, GR-EGFP translocation, confirmation, imaging, high-content imaging, GR-EGFP cells; shares compounds with Dynein cargo inh; 3617.4 GR-EGFP nuclear translocation imaging, dexamethasone-induced; calls only at 20 µM; 1,000 compounds, 69% hits; AID 463116, 2010;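 active means inhibition of receptor movement into the nucleus at or above a set limit in both runs, with normal cell brightness and cell count; inconclusive means limit reached in only one run, brightness and count normal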;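 further: dexamethasone at 1 µM final in well for 30 min; nuclear minus cytoplasmic GR-EGFP mean intensity difference in channel 2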
Large screens that a line does not name were inactive (follow-up assays come after a bar, where shown). This is a sample that favours compounds with a hit; in the whole collection about 2% have one here.

Cc1ccccc1C(=O)N1CCC(C(=O)N2CCN(S(=O)(=O)c3ccccc3F)CC2)CC1	none
CC(=O)OCCNc1cc(SC(C)C)c2nonc2c1[N+](=O)[O-]	none
Cc1ccc(C(C[N+](=O)[O-])Sc2ccc(N)cc2)cc1 (stereo not given)	Dynein cargo inh -6.7 (no result: INS promoter inh, Autophagy HCS) | Dynein confirm active
CC1=CC(C)C2COC(c3ccc[n+](C)c3)C1C2C (stereo not given)	none
N#CC(C#N)=Cc1cc2ccccc2nc1N1CCCCC1	Dynein cargo inh -4.4 | Dynein confirm inconclusive
CN1CCN(C2=C(Cl)C(=O)C(c3cnc(N4CCCCC4)s3)=C(Cl)C2=O)CC1	Dynein cargo inh -4.7 (no result: Insulin prom up) | Dynein confirm active
COCCN1CN(S(=O)(=O)c2ccc(Cl)cc2)c2nc3ccccc3nc21	none
CC(C)COc1cccc(C(=O)NC(=S)NCc2cccnc2)c1	none (no result: INS promoter inh)
CCc1nc(NC(C)C)c2oc3ccccc3c2n1	INS promoter inh 89 (no result: Insulin prom up)
CC(=O)OCCCNc1cc(Sc2ccc(Cl)cc2)c2nonc2c1[N+](=O)[O-]	Dynein cargo inh -4.8 | Dynein confirm active
COc1cccc(C(=O)Oc2ccccc2/C=C\C(=O)c2cc3ccccc3o2)c1	Dynein cargo inh -4.01 (no result: INS promoter inh) | Dynein confirm active
O=C(CCl)N(C/C=C/c1ccccc1)c1ccc2c(c1)OCCO2	Dynein cargo inh -3.95 (no result: INS promoter inh) | Dynein confirm active
O=c1[nH]c(SCc2ccc([N+](=O)[O-])cc2)nc2[nH]ncc12	none (no result: INS promoter inh)
On1nnc2cc(C(F)(F)F)ccc21	none (no result: INS promoter inh)
O=C(c1ccc(Cl)cc1)c1c[nH]c(C(=O)C(Cl)(Cl)Cl)c1	Dynein cargo inh -3.69 | Dynein confirm active
Cc1[nH]c2ccccc2c1/C=N/Nc1ccc([N+](=O)[O-])cc1S(=O)(=O)Nc1ccc(Cl)cc1	Autophagy HCS active (no result: Insulin prom up, HSV augment) | Dynein confirm inactive
CCC(=O)OCCNc1cc(Sc2nccn2C)c2nonc2c1[N+](=O)[O-]	Dynein cargo inh -4.8 | Dynein confirm inconclusive
CSc1nc2ccccc2n1C(=O)Oc1ccccc1	INS promoter inh 86.7
O=c1oc2ccc3ccccc3c2cc1-c1nc2ccccc2o1	none (no result: Insulin prom up)
CCCOc1ccc(C(=O)CCN2CCN(C(=O)OCC)CC2)cc1	Dynein cargo inh -4.1 (no result: Insulin prom up) | Dynein confirm inactive
O=C(Cn1ncc(Cl)c(Cl)c1=O)N1CCN(Cc2ccccc2)CC1	Dynein cargo inh -5 | Dynein confirm active
N#CC(c1ccc(Cl)cc1)c1ccc2c(C(F)(F)F)cc(C(F)(F)F)nc2n1 (stereo not given)	Autophagy HCS active (no result: Insulin prom up)
CCN(CC)c1ccc(/C=C/C(=O)c2ccc(Br)cc2)cc1	Autophagy HCS active (no result: Insulin prom up, HSV augment, INS promoter inh) | Dynein confirm active
O=[N+]([O-])c1ccc(N/N=C/c2ccc[nH]2)cc1	Autophagy HCS active (no result: Insulin prom up) | Dynein confirm active
CCN1CCN(c2cc(C)c3cc(NC(=O)c4ccncc4)ccc3n2)CC1	none (no result: INS promoter inh)
CCOC(=O)C1=c2s/c(=C\c3cccnc3)c(=O)n2C(N)=C(C(=O)OC)C1c1cccnc1 (stereo not given)	none
O=C(c1ccco1)N1N=C2CCCCCC2C1(O)C(F)(F)F (stereo not given)	none
CC1(C)C(=O)Nc2ccccc2N1C(=O)Cn1ncc(Cl)c(Cl)c1=O	Dynein cargo inh -6.3 (no result: INS promoter inh, Autophagy HCS) | Dynein confirm active
CCOc1ccc(NC(=O)c2cn(CC(C)C)c(=O)c3c2c2ccccc2n3C)cc1	Autophagy HCS active
CC(=O)Nc1ccccc1OCC(=O)NCCc1ccc(Cl)cc1Cl	none (no result: INS promoter inh)
CCCCn1cnc2c(c(-c3ccccc3)c(-c3ccccc3)n2Cc2ccco2)c1=N	none (no result: INS promoter inh, Autophagy HCS)
Cc1cc2oc(C(=O)Nc3ccc(S(=O)(=O)Nc4onc(C)c4C)cc3)cc(=O)c2cc1Cl	none (no result: INS promoter inh, Autophagy HCS)
CCOC(=O)c1sc2nc3c(cc2c1N)COC(C)(C)C3	INS promoter inh 81.2 (no result: Insulin prom up)
COC(=O)c1ccc(C)c(NC(=O)CN(c2ccccc2)S(=O)(=O)N(C)C)c1	none
Cc1cc(=O)[nH]c(SCC(=O)Nc2nnc(CC(C)C)s2)n1	INS promoter inh inconclusive
O=C(Cn1ncc(Cl)c(Cl)c1=O)N1CCOCC1	Dynein cargo inh -4.2 (no result: INS promoter inh) | Dynein confirm active
CSc1sc(-c2n[nH]c(=S)n2C)c2c1C=CCC2	none (no result: INS promoter inh, Autophagy HCS)
O=Cc1s/c(=N\S(=O)(=O)c2ccccc2)n(CCCCl)c1Cl	Dynein cargo inh -5.74 (no result: INS promoter inh) | Dynein confirm active
CCCc1nc(C(C)(C)O)c(C(=O)O)n1Cc1ccc(-c2ccccc2-c2nn[nH]n2)cc1	none (no result: Furin inhibitor, INS promoter inh, Autophagy HCS, Dynein cargo inh)
N#CC1(C#N)C(c2ccccc2)OC23CCCCC2C1(C#N)C(=N)O3 (stereo not given)	HSV augment inconclusive, Dynein cargo inh -4.19 | Dynein confirm active
CCCC(=O)N(C1CC(C)C(C#N)(C#N)C1(C#N)C#N)N(C)C (stereo not given)	Dynein cargo inh -5.3 (no result: INS promoter inh, Autophagy HCS) | Dynein confirm inactive
CCOCCCNS(=O)(=O)c1ccc(NC(=O)Cc2c(F)cccc2Cl)cc1	none (no result: INS promoter inh)
O=C(NC1CCCCC1)c1cnn2c(C(F)(F)F)cc(-c3ccco3)nc12	none (no result: INS promoter inh)
O=C(c1ccc(Br)s1)N1CCN(c2ncccn2)CC1	none
COc1ccccc1NS(=O)(=O)c1cc([N+](=O)[O-])ccc1N/N=C/c1sc(N2CCOCC2)nc1-c1ccccc1	HSV augment inconclusive, Autophagy HCS active (no result: Insulin prom up, INS promoter inh) | Dynein confirm inactive
CC(=O)OCCN(C)c1cc(SC(C)C)c2nonc2c1[N+](=O)[O-]	Dynein cargo inh -4.7 | Dynein confirm active
COC(=O)c1ccc(NC(=O)CSC2=Nc3ccccc3C3CC=NN23)cc1 (stereo not given)	none (no result: Insulin prom up)
O=C(Oc1coc(CSc2ncccn2)cc1=O)c1cccc([N+](=O)[O-])c1	none
O=C(Sc1ccccc1)c1cccc(Cn2cc(C(F)(F)F)ccc2=O)c1	Dynein cargo inh -3.9 (no result: Insulin prom up, INS promoter inh, Autophagy HCS) | Dynein confirm active
Cn1c(=O)[nH]c(=O)c2c1nc(N1CCNCC1)n2Cc1cccc2ccccc12	none
C/C(=N\NC(=O)c1ccccc1)c1ccc(N2CCOCC2)cc1	Dynein cargo inh -3.6
CN(CCc1ccccn1)C(=O)CCC1CCCN(C(=O)c2ccc3c(c2)OCCO3)C1 (stereo not given)	none (no result: INS promoter inh)
C/C(=N\NC(=O)CCCNc1ccccc1)c1ccncc1	none (no result: INS promoter inh)
CCc1cc(OCCCCNCc2ccccc2)ccc1Cl	Dynein cargo inh -6.9 | Dynein confirm inactive
N#Cc1c(C(F)(F)F)cc(-c2ccccc2)[nH]c1=O	none (no result: Insulin prom up)
